How the values were obtained:
[1] = test system: HEL; test: (§1) Cytotoxicity against HEL cells infected with Cytomegalovirus assessed as alteration in cell morphology by microscopic method; assay type: cell-based; conditions: human, hel
Method in brief: (§2)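 In the HEL cultures used for the antiviral assays, cell morphology was examined microscopically across varying compound concentrations. MCC is the minimum concentration causing a microscopically detectable alteration of cell morphology.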

[2] = test system: Human alphaherpesvirus 3; test: Antiviral activity against thymidine kinase expressing Varicella-Zoster virus OKA infected in HEL cells assessed as reduction in virus plaque formation; assay type: functional, cell-based, strain Oka vaccine
Method in brief: (§3)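 Confluent HEL fibroblast cultures were infected with VZV at an input of 100 PFU and incubated with varying compound concentrations. Plaques were counted once plaque formation was complete in untreated infected controls.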

[3] = test system: Human alphaherpesvirus 3; test: Antiviral activity against thymidine kinase deficient Varicella-Zoster virus 07-1 infected in HEL cells assessed as reduction in virus plaque formation; assay type: functional, cell-based; method in brief: as §3
[4] = test system: HEL; test: (§4) Cytotoxicity against HEL cells infected with Varicella-Zoster virus assessed as alteration in cell morphology by microscopic method; assay type: cell-based; conditions: human, hel; method in brief: as §2
[5] = test system: Cytomegalovirus; test: Antiviral activity against Cytomegalovirus AD169 infected in HEL cells assessed as reduction in virus plaque formation; assay type: functional, cell-based
Method in brief: (§5)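 Confluent HEL fibroblast cultures infected with 100 PFU of HCMV and kept with varying compound concentrations. Plaques scored once plaque formation was complete in untreated infected controls.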

[6] = test system: Cytomegalovirus; test: Antiviral activity against Cytomegalovirus Davis infected in HEL cells assessed as reduction in virus plaque formation; assay type: functional, cell-based; method in brief: as §5
[7] = test system: L1210; test: Anti-proliferative activity against mouse L1210 cells measured after 48 hrs by coulter counter method; assay type: ADME, cell-based
Method in brief: (§6)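 Cells at 300,000–500,000 cells/mL, combined 1:1 by volume with compound dilutions, incubated at 37 °C: L1210 for two days, CEM for three days, HeLa for four days. Cells counted by Coulter counter.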

[8] = test system: CCRF-CEM; test: Anti-proliferative activity against human CEM cells measured after 72 hrs by coulter counter method; assay type: ADME, cell-based; method in brief: as §6
[9] = test system: HeLa; test: Anti-proliferative activity against human HeLa cells measured after 4 days by coulter counter method; assay type: ADME, cell-based; method in brief: as §6
[10] = test system: HMEC-1; test: Anti-proliferative activity against HMEC1 cells by coulter counter method; assay type: ADME, cell-based, Homo sapiens
Method in brief: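 HMEC-1 cells at 300,000–500,000 cells/mL, mixed 1:1 by volume with serial dilutions of test compound, incubated at 37 °C. Cell number counted by Coulter counter.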

[11] = as §1; assay type: cell-based; conditions: human, HEL cells infected with Cytomegalovirus; method in brief: as §2
[12] = as §4; assay type: cell-based; conditions: human, HEL cells infected with Varicella-Zoster virus; method in brief: as §2
[13] = test system: HEL; test: Cytotoxicity against HEL cells infected with Varicella-Zoster virus assessed as growth inhibition; assay type: cell-based; conditions: human, hel
[14] = Cytotoxicity against virus infected HEL cells assessed as alteration in cell morphology by microscopic method; assay type: cell-based; conditions: human; method in brief: as §2
[15] = test system: HEL; test: Cytotoxicity against HEL cells infected with Cytomegalovirus assessed as growth inhibition; assay type: cell-based; conditions: human
[16] = test system: HeLa; test: Anti-proliferative activity against human HeLa cells measured after 72 hrs by coulter counter method; assay type: ADME, cell-based
[17] = test system: Human adenovirus 2; test: Antiviral activity against Human adenovirus 2 infected in HEL cells assessed as reduction in virus-induced cytopathogenicity; assay type: functional, cell-based; conditions: Human mastadenovirus C
Method in brief: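 Confluent HEL fibroblast monolayers were infected with 100 CCID50 of virus and incubated with varying concentrations of compound. Cytopathicity was scored once it was complete in untreated infected controls.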

[18] = test system: Human alphaherpesvirus 2; test: Antiviral activity against Herpes simplex virus 2 G infected in HEL cells assessed as reduction in virus-induced cytopathogenicity; assay type: functional, cell-based; conditions: Human alphaherpesvirus 2, strain G
[19] = Human alphaherpesvirus 3, strain Oka vaccine, HEL
[20] = Human alphaherpesvirus 3, 07-1, HEL
[21] = Human betaherpesvirus 5, AD169, HEL
[22] = Human betaherpesvirus 5, Davis, HEL

| Compound | EC50 [2, 19] | EC50 [3, 20] | EC50 [5, 21] | IC50 ([7]; Mus musculus, L1210, 48 h) | IC50 ([8]; Homo sapiens, CCRF-CEM, 72 h) | IC50 ([9]; Homo sapiens, HeLa, 96 h) | MCC [11] | MCC [12] | CC50 [13] | EC50 [6, 22] | MCC [14] | also measured |
| --- | --- | --- | --- | --- | --- | --- | --- | --- | --- | --- | --- | --- |
| CCOP(=O)(OCC)C1CC(Cn2c(=O)n(Cc3ccc(F)cc3)c(=O)c3ccccc32)ON1Cc1ccccc1 (mixture of isomers; cis) | > 4 µM | > 4 µM | > 4 µM | 19 µM | 17 µM | 17 µM |  |  |  |  |  | MCC [1]: 20 µM; MCC [4]: 20 µM; EC50 [6]: > 4 µM; IC50 ([10]; Homo sapiens, HMEC-1): 27 µM |
| CCOP(=O)(OCC)C1CC(Cn2c(=O)n(C(=O)c3ccccc3F)c(=O)c3ccccc32)ON1Cc1ccccc1 (mixture of isomers) | 16.7 µM | 20 µM | > 20 µM | 155 µM | 158 µM | ≥ 250 µM | 100 µM | 100 µM | 21.4 µM | > 20 µM |  | IC50 ([10]; Homo sapiens, HMEC-1): > 250 µM |
| CCOP(=O)(OCC)C1CC(Cn2c(=O)n(Cc3cccc(F)c3)c(=O)c3ccccc32)ON1Cc1ccccc1 (mixture of isomers; cis) | > 20 µM | > 20 µM |  |  |  | 73 µM |  | 100 µM |  |  |  | MCC [1]: 20 µM; EC50 [5]: > 20 µM; EC50 [6]: > 20 µM; IC50 ([7]; l1210): 89 µM; IC50 ([8]; ccrf-cem): 49 µM; IC50 ([10]; hmec-1): 204 µM |
| NC(=O)c1ncn([C@@H]2O[C@H](CO)[C@@H](O)[C@H]2O)n1 [RIBAVIRIN] |  |  |  |  |  |  |  |  |  |  | ≥ 250 µM |  |
| CCOP(=O)(OCC)C1CC(Cn2c(=O)n(Cc3cccc(F)c3)c(=O)c3ccccc32)ON1Cc1ccccc1 (mixture of isomers; trans) |  |  |  |  |  |  |  |  |  |  |  | MCC [1]: 100 µM; EC50 [3]: 20 µM; EC50 [5]: 9.9 µM; EC50 [6]: 8.94 µM; CC50 [15]: 20.8 µM; IC50 ([7]; l1210): 17 µM; IC50 ([8]; ccrf-cem): 17 µM; IC50 ([9]; hela): 63 µM; IC50 ([10]; hmec-1): 28 µM |
| CCOP(=O)(OCC)C1CC(Cn2c(=O)n(Cc3ccccc3)c(=O)c3ccccc32)ON1Cc1ccccc1 (mixture of isomers; trans) |  |  |  |  |  |  |  |  |  |  |  | EC50 [2]: > 20 µM; EC50 [3]: > 20 µM; EC50 [5]: ≥ 14.5 µM; EC50 [6]: 13.1 µM; CC50 [15]: 41.7 µM; IC50 ([7]; l1210): 17 µM; IC50 ([8]; ccrf-cem): 15 µM; IC50 ([9]; hela): 73 µM |
| CCOP(=O)(OCC)[C@@H]1C[C@@H](Cn2c(=O)n(C(=O)c3ccccc3)c(=O)c3ccccc32)ON1C | 7.5 µM | 13.7 µM | > 100 µM | ≥ 159 µM | 70 µM |  | 100 µM | ≥ 100 µM | > 100 µM | > 100 µM |  | IC50 [16]: 96 µM |
| CCOP(=O)(OCC)C1CC(Cn2c(=O)n(Cc3cccc(F)c3)c(=O)c3ccccc32)ON1C (mixture of isomers) | 7 µM | 27.1 µM | > 20 µM | 118 µM | 77 µM | 86 µM | 100 µM | ≥ 100 µM | 36.8 µM | 44.7 µM |  | IC50 ([10]; Homo sapiens, HMEC-1): 149 µM |
| Nc1nc2c(ncn2COCCO)c(=O)[nH]1 [ACYCLOVIR] |  |  |  |  |  |  |  | > 440 µM |  |  | > 250 µM |  |
| CCOP(=O)(OCC)[C@H]1C[C@@H](Cn2c(=O)n(C(=O)c3ccccc3)c(=O)c3ccccc32)ON1C | 7.7 µM | 10.9 µM | > 100 µM | > 200 µM | 74 µM |  | 100 µM | > 100 µM |  | > 100 µM |  | IC50 [16]: > 200 µM |
| CCOP(=O)(OCC)[C@H]1C[C@@H](Cn2ccc(=O)n(C(=O)c3ccccc3)c2=O)ON1C | 65.7 µM | 88.4 µM | > 100 µM | > 200 µM | > 200 µM |  | 100 µM | > 100 µM |  | > 100 µM |  | IC50 [16]: > 200 µM |
| CCOP(=O)(OCC)[C@@H]1C[C@@H](Cn2c(=O)n(C(=O)c3ccccc3)c(=O)c3ccccc32)ON1Cc1ccccc1 (relative stereo) | 8.5 µM | > 20 µM | > 20 µM | 154 µM | ≥ 250 µM | > 250 µM | 100 µM | 100 µM | 28.9 µM | > 20 µM |  |  |
| Nc1ccn([C@H]2CC[C@@H](CO)O2)c(=O)n1 [ZALCITABINE] |  |  |  |  |  |  |  |  |  |  | > 250 µM | EC50 [17]: 7.2 µM |
| Nc1nc(O)c2ncn(COC(CO)CO)c2n1 [GANCICLOVIR] |  |  | 14.9 µM |  |  |  | > 350 µM |  |  | 6.5 µM | > 100 µM | EC50 [18]: 0.055 µM; CC50 [15]: > 350 µM |
| CCOP(=O)(OCC)[C@@H]1C[C@@H](Cn2ccc(=O)n(C(=O)c3ccccc3)c2=O)ON1C | 83.6 µM | > 100 µM | > 100 µM | > 200 µM | > 200 µM |  | 100 µM | > 100 µM |  | > 100 µM |  | IC50 [16]: > 200 µM |
| Cc1cn([C@H]2C[C@H](F)[C@@H](CO)O2)c(=O)[nH]c1=O [ALOVUDINE] |  |  |  |  |  |  |  |  |  |  | > 250 µM | EC50 [17]: 10 µM |
| O=c1[nH]c(=O)n([C@H]2C[C@H](O)[C@@H](CO)O2)cc1/C=C/Br [BRIVUDINE] | 0.005 µM | 22.7 µM |  |  |  |  |  | > 300 µM | 300 µM |  | > 250 µM | EC50 [18]: 146 µM |
| CCOP(=O)(OCC)[C@@H]1C[C@@H](Cn2c(=O)n(C(=O)c3cccc(F)c3)c(=O)c3ccccc32)ON1Cc1ccccc1 (relative stereo) | 8.7 µM | 8.5 µM | > 20 µM | 170 µM | 224 µM | > 250 µM | 20 µM | 100 µM | 9.8 µM | > 20 µM |  | IC50 ([10]; Homo sapiens, HMEC-1): > 250 µM |

From ChEMBL document CHEMBL3994569, “Synthesis, anti-varicella-zoster virus and anti-cytomegalovirus activity of quinazoline-2,4-diones containing isoxazolidine and phosphonate substructures” (Eur J Med Chem, 2017)
